High-throughput results: PubChem, several laboratories
MMP13 inh – MMP13 (human) collagenase inhibition | P45452 | MMP-13 fTHP FRET cleavage, Mca fluorescence | inhibition, % at 4 µM | hit rate 0.07% among 65,000 | AID 570;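 active = inhibition above the mean of compound-free control plate wells plus 3 SD, cut at about 14% in these data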;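 note: 0% = DMSO wells and 100% = wells with reference MMP-13 inhibitor after basal subtraction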
tolC growth inh – growth inhibitors of E. coli BW25113 tolC mutant. hit rate 2.2% among 65,000. growth inhibition, % at 10 µM (by protocol). OD615;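 active = growth inhibition at or above a cutoff equal to the mean over every tested compound plus 3 SD, cut at about 60% in these data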;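 note: growth measured after 20 h incubation at 37 °C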
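Material: E. coli BW25113 ΔtolC::kan, tolC deletion mutant strain. Measure: percent growth inhibition. Schedule: 37 °C, 20 h exposure. Doses: single-point testing at 10 µM. Signal: A615 absorbance measurement. Buffer or medium: kanamycin-containing LB broth (50 µg/mL).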
DUSP1 inh – human dual specificity phosphatase 1 inhibition. recombinant MKP-1, OMFP hydrolysis fluorescence. inhibition, %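 (compounds tested at a single concentration somewhere between 10 and 100 µM)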. hit rate 0.15% among 65,000. AID 374;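 active = inhibition above about 50%, limit read from the data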;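 note: 0% = DMSO max control wells and 100% = wells with enzyme stopped by NaOH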
Target sequence (P28562 whole entry, looked up): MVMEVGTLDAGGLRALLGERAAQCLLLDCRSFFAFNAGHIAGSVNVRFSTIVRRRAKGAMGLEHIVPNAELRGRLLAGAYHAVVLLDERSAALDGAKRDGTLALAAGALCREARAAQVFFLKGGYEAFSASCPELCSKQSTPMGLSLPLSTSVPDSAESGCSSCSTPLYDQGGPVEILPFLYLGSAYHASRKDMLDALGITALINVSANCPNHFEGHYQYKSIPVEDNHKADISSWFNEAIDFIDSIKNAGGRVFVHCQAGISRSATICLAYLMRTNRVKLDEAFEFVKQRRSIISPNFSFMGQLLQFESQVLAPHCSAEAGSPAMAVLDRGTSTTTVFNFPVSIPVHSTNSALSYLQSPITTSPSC
Ecoli WT expand – E. coli BW25113 growth inhibition, expanded screen; OD600 absorbance; growth inhibition, % at 100 µM; hit rate 0.15% among 98,000; AID 710;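 active = growth inhibition above about 50% at one test dose, limit read from the data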;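 note: growth measured after 20 h incubation at 37 °C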
HePTP inhibitor – blocks human HePTP tyrosine phosphatase | recombinant HePTP phosphatase activity, OD absorbance | inhibition, % at 20 µM | hit rate 0.64% among 110,000; in the data active = inhibition above about 50%;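 note: plate controls were vehicle for no effect and reference inhibitor for full effect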
Cdc25B block – inhibitors of human Cdc25B phosphatase. P30305. recombinant Cdc25B, OMFP fluorescence Ex485/Em525. inhibition, %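 (compounds tested at 10 µM final in the well)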. hit rate 0.1% among 65,000. AID 368; in the data active = inhibition above about 50%
The depositor's hits bear a star. Only a selection was taken, and hits are over-represented in it overall.

Screening CCOC(=O)c1c(N2C(=O)C3CC=C(Cl)CC3C2=O)sc2c1CCCC2 (centres undefined) returned HePTP inhibitor 1.7.
`Cc1cc(Cl)ccc1NC(=O)CSc1nnc(-c2ccncc2)n1Cc1ccco1` gave MMP13 inh -0.7, tolC growth inh 5.7, DUSP1 inh 13.9, Ecoli WT expand 9.0, HePTP inhibitor 5.3 and Cdc25B block -14.0.
CCN1C(=O)/C(=C\c2ccc(-c3ccccc3C(=O)OC)o2)SC1=S was read as HePTP inhibitor 6.6.
CCc1c(C)nc2cc(-c3cc(OC)cc(OC)c3)nn2c1N1CCCC1 was read as MMP13 inh -3.3, tolC growth inh 74.7*, DUSP1 inh 38.6, Ecoli WT expand -29.0, HePTP inhibitor 8.0 and Cdc25B block -14.7.
For O=C(Nc1ccc(C(F)(F)F)cc1)c1cccnc1N1CCOCC1 the results were Ecoli WT expand 5.0.
Screening Clc1cccc(CSc2nnc(-c3ccccn3)n2Cc2ccco2)c1 returned MMP13 inh 6.2, tolC growth inh 100.0*, DUSP1 inh 4.9, Ecoli WT expand -6.0, HePTP inhibitor -0.5 and Cdc25B block 1.0.
Screening CC(=O)c1c(C)n(O)c2ccc(Cl)cc2c1=O returned HePTP inhibitor -25.2.
Screening CCOc1ccc(-c2[nH]ncc2-c2ccc(OC)c(OC)c2)c(O)c1 returned MMP13 inh -6.5, tolC growth inh 40.0, DUSP1 inh -11.7, Ecoli WT expand -1.0, HePTP inhibitor 6.3 and Cdc25B block 3.8.
CC(C)(C)c1ccc(C(=O)CCCSC2=C(C#N)C(c3ccco3)C3=C(CCCC3=O)N2)cc1 (centres undefined) was read as MMP13 inh -2.1, tolC growth inh 79.6*, DUSP1 inh 15.5, Ecoli WT expand -22.0, HePTP inhibitor 9.8 and Cdc25B block -6.8.
For Cc1ccc(C(=O)Nc2ccccc2C(=O)N2CCC(C)CC2)cc1 the results were HePTP inhibitor 3.9.
For Cc1ccc(S(=O)(=O)Nc2nc3ccccc3nc2N2CCN(c3ccccc3F)CC2)cc1 the results were Ecoli WT expand -20.0.
Screening c1coc(CN(Cc2cccs2)Cc2nnnn2C2CCCCC2)c1 returned MMP13 inh -2.6, tolC growth inh 94.7*, DUSP1 inh 11.4, Ecoli WT expand 2.0, HePTP inhibitor 10.4 and Cdc25B block -8.8.
For CC(=O)c1cccc(N2C(=O)C3C4c5ccccc5C(C(C)=O)(c5ccccc54)C3C2=O)c1 (centres undefined) the results were HePTP inhibitor -5.4.
Oc1ccc(Br)cc1-c1nc2cnccn2c1NC1CCCC1 was read as MMP13 inh -16.7, tolC growth inh 97.0*, DUSP1 inh 11.8, Ecoli WT expand -7.0, HePTP inhibitor 11.4 and Cdc25B block -0.2.
CCn1cc(C(=O)O)c(=O)c2cnc(N3CCNCC3)nc21 was read as MMP13 inh 1.8, tolC growth inh 6.6, DUSP1 inh -5.9, HePTP inhibitor 6.1 and Cdc25B block -11.4.
O=C(COc1ccc(I)cc1)Nc1ccc2c(c1)oc1ccccc12 was read as HePTP inhibitor 101.8*.
COc1ccc(C(=O)CSC2=C(C#N)C3(CCCCC3)C(C#N)=C(N)N2)cc1 was read as MMP13 inh -3.0, tolC growth inh 8.9, DUSP1 inh -17.6, Ecoli WT expand -8.0, HePTP inhibitor -3.1 and Cdc25B block -20.6.
Screening Cc1ccc(OCC(=O)Nc2cccc(Cl)c2Cl)c(Br)c1 returned HePTP inhibitor -18.5.
COc1ccc2c(c1)sc1nc(-c3ccccc3)cn12 was read as MMP13 inh 1.4, tolC growth inh 99.3*, DUSP1 inh -5.1, Ecoli WT expand -11.0, HePTP inhibitor -3.3 and Cdc25B block 5.4.
Screening O/N=C1/CCc2nonc2/C1=N/O returned MMP13 inh -0.8, tolC growth inh 0.3, DUSP1 inh -9.1, Ecoli WT expand 52.0*, HePTP inhibitor -1.6 and Cdc25B block -0.4.
For N#Cc1nc(COc2ccccc2F)oc1NCCc1ccccc1 the results were MMP13 inh 9.2, tolC growth inh 100.0*, DUSP1 inh -5.4, Ecoli WT expand 7.0, HePTP inhibitor 0.8 and Cdc25B block -3.7.
For C(=NN1CCN(c2ccccn2)CC1)c1cccc(OCc2ccccc2)c1 the results were HePTP inhibitor 1.8.
`O=C(Nc1ccc(-c2nc3ccccc3[nH]2)cc1)c1cc2ccccc2o1` gave HePTP inhibitor 101.5*.
For O=C(O)CN1C(=O)/C(=C\c2ccc(-c3cccc4c3C(=O)c3ccccc3C4=O)o2)SC1=S the results were HePTP inhibitor 100.7*.
For Cc1ccc(C)c(C(=O)N(Cc2nc(-c3ccc(Cl)cc3)no2)C(C)C)c1 the results were MMP13 inh 0.6, tolC growth inh 76.8*, DUSP1 inh 10.7, Ecoli WT expand -23.0, HePTP inhibitor -1.7 and Cdc25B block -5.1.
For COc1ccc(Cc2noc(-c3ccccc3Cl)n2)cc1 the results were HePTP inhibitor -3.2.
`O=C(CSc1nnc(Cc2ccccc2)n1Cc1ccco1)NC12CC3CC(CC(C3)C1)C2` gave MMP13 inh 5.1, tolC growth inh 82.7*, DUSP1 inh 14.1, Ecoli WT expand -9.0, HePTP inhibitor 3.3 and Cdc25B block -15.2.
`C=CCN1C(=O)/C(=C\c2ccc(-c3ccc(F)cc3)o2)C(=O)NC1=S` gave HePTP inhibitor 62.1*.
Screening COc1c(Cl)ccc(Cl)c1C(=O)Nc1ccc(I)cc1 returned HePTP inhibitor -16.0.
For Cc1cccc(C(=O)Nc2sc3c(c2C(=O)NCc2ccco2)CCC(C)C3)c1 (centres undefined) the results were HePTP inhibitor -7.5.
For Cn1c(=O)c(N2CCOCC2)c2c3c(cccc31)C(=O)c1ccccc1-2 the results were HePTP inhibitor -1.7.
For Cc1ccc(C(=O)NNC(=S)NC(=O)COc2ccccc2)cc1 the results were Ecoli WT expand 51.0*.
`NC(=O)c1c(NC(=O)CSc2nnc(Cc3ccccc3)n2Cc2ccco2)sc2c1CCC2` gave MMP13 inh -17.6, tolC growth inh 33.9, DUSP1 inh 6.4, Ecoli WT expand -3.0, HePTP inhibitor 9.9 and Cdc25B block -15.6.
CCc1nnc(NC(=O)c2ccc(S(=O)(=O)NCC(C)C)cc2)s1 was read as MMP13 inh -48.3, tolC growth inh 0.2, DUSP1 inh -2.6, Ecoli WT expand -3.0, HePTP inhibitor 13.5 and Cdc25B block -13.8.
For CC(C)(C)C1CCc2c(sc(NC(=O)C3CC4CCC3C4)c2C(N)=O)C1 (centres undefined) the results were HePTP inhibitor 97.4*.
`c1ccc(-c2nc(NCc3ccco3)c3ccccc3n2)nc1` gave MMP13 inh 0.6, tolC growth inh 83.3*, DUSP1 inh -14.1, Ecoli WT expand 20.0, HePTP inhibitor -5.5 and Cdc25B block 2.9.
For CC(C)c1ccc(Nc2nc(NCc3ccco3)nc(N3CCOCC3)n2)cc1 the results were MMP13 inh 3.0, tolC growth inh 66.0*, DUSP1 inh 0.6, Ecoli WT expand -7.0, HePTP inhibitor 9.6 and Cdc25B block 0.7.
`CC1=C(C(=O)OCCc2ccccc2)C(c2c(F)cccc2Cl)CC(=O)N1` (centres undefined) gave HePTP inhibitor 3.1.
O=C(C[n+]1cc2ccccc2c2ccccc21)c1ccccc1 was read as Ecoli WT expand 11.0.
CCn1nc(C)c(Cc2c(C)nn(CC)c2C)c1C was read as HePTP inhibitor 103.9*.
